*1 amine or outer side, *2 acyl side, *3 side chain or, on linkers, in order; H or OH if unused. Where a SMILES comes first, the peptide text is derived from it. Bridges are numbered along the chain shown (N, C = ends). [ ]: non-standard residue; d: D form. X1 = O=C([C@H](O)CS[*:2])[*:1]; ΔPro = O=C(O)[C@@H]1C=CCN1

This is an account of results in ChEMBL document CHEMBL3272308, “Pharmacological effects of introducing a double bond into a binding site of oxytocin. Analogues with L-3,4-dehydroproline in position 7” (1977).

For assay [1], the species on record is Rattus norvegicus. Put plainly: Ratio of oxytocin to compound for antidiuretic activity in rat. It is filed as functional, Urine.
The species entered for assay [2] is Rattus norvegicus. The assay can be described thus: Antidiuretic activity in rat. It is filed as functional, Urine.
For assay [3], the species on record is Rattus norvegicus. The assay can be described thus: Activity at uterotonic receptor in rat uterus assessed as uterotonic activity. The format is tissue-based. The method, boiled down: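 Isolated female rat uterine horn in the bathing fluid used for the oxytocic assay. Isometric contractions were recorded at a baseline tension of 1 g. Cumulative dose-response curves (van Rossum) were built by raising doses geometrically until a maximal response, alternating oxytocin and analogue on the same horn with return to baseline between runs. pD2 is the negative log of the concentration giving 50% of maximum.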

The species named for the next assay is Gallus gallus. Put plainly: Vasodepressor activity in fowl. It is filed as functional.
For assay [4], the species on record is Rattus norvegicus. Put plainly: Pressor activity in rat. It is filed as functional.

Take `CC[C@H](C)[C@@H]1NC(=O)[C@H](Cc2ccc(O)cc2)NC(=O)[C@@H](N)CSSC[C@@H](C(=O)N2CC=C[C@H]2C(=O)N[C@@H](CC(C)C)C(=O)NCC(N)=O)NC(=O)[C@H](CC(N)=O)NC(=O)[C@H](CCC(N)=O)NC1=O`: the Ratio in the assay listed under Rattus norvegicus [1] came to 2. For the same molecule, the Activity was determined as 5.9 U/mg in the assay filed under Rattus norvegicus [2], 1070 U/mg in the assay filed under Rattus norvegicus [3] and 548 U/mg in the assay filed under Gallus gallus.
As for `CC[C@H](C)[C@@H]1NC(=O)[C@H](Cc2ccc(O)cc2)NC(=O)CCSSC[C@@H](C(=O)N2CC=C[C@H]2C(=O)N[C@@H](CC(C)C)C(=O)NCC(N)=O)NC(=O)[C@H](CC(N)=O)NC(=O)[C@H](CCC(N)=O)NC1=O`, the values for the Activity in the assay filed under Rattus norvegicus [2], in the assay filed under Rattus norvegicus [3] and in the assay listed under Gallus gallus were 23.3 U/mg, 1070 U/mg and 1008 U/mg, respectively.
For the molecule `CC[C@H](C)[C@@H]1NC(=O)[C@H](Cc2ccc(O)cc2)NC(=O)CCSSC[C@H](C(=O)N2CCC[C@H]2C(=O)N[C@@H](CC(C)C)C(=O)NCC(N)=O)NC(=O)[C@H](CC(N)=O)NC(=O)[C@H](CCC(N)=O)NC1=O`, the Activity in the assay filed under Rattus norvegicus [3] is 803 U/mg.
With `CC[C@H](C)[C@@H]1NC(=O)[C@H](Cc2ccc(O)cc2)NC(=O)[C@H](O)CSSC[C@@H](C(=O)N2CCC[C@H]2C(=O)N[C@@H](CC(C)C)C(=O)NCC(N)=O)NC(=O)[C@H](CC(N)=O)NC(=O)[C@H](CCC(N)=O)NC1=O` (YIQNCPLG-NH2; linker N-5 via X1), the Activity in the assay filed under Rattus norvegicus [2] is 16.6 U/mg; in the assay filed under Rattus norvegicus [3], 1280 U/mg; in the assay listed under Gallus gallus, 1778 U/mg; in the assay filed under Rattus norvegicus [4], 14.7 U/mg.
For `CC[C@H](C)[C@@H]1NC(=O)[C@H](Cc2ccc(O)cc2)NC(=O)[C@H](O)CSSC[C@@H](C(=O)N2CC=C[C@H]2C(=O)N[C@@H](CC(C)C)C(=O)NCC(N)=O)NC(=O)[C@H](CC(N)=O)NC(=O)[C@H](CCC(N)=O)NC1=O` (YIQNC[ΔPro]LG-NH2; linker N-5 via X1), the Activity amounted to 76.7 U/mg in the assay filed under Rattus norvegicus [2], 880 U/mg in the assay filed under Rattus norvegicus [3] and 1295 U/mg in the assay listed under Gallus gallus.
`CC[C@H](C)[C@@H]1NC(=O)[C@H](Cc2ccc(O)cc2)NC(=O)CCSSC[C@@H](C(=O)N2CCC[C@H]2C(=O)N[C@@H](CC(C)C)C(=O)NCC(N)=O)NC(=O)[C@H](CC(N)=O)NC(=O)[C@H](CCC(N)=O)NC1=O` [DEMOXYTOCIN]: the Activity is listed as 19 U/mg in the assay filed under Rattus norvegicus [2], 975 U/mg in the assay listed under Gallus gallus and 1.44 U/mg in the assay listed under Rattus norvegicus [4].
As for `CC[C@H](C)[C@@H]1NC(=O)[C@H](Cc2ccc(O)cc2)NC(=O)[C@@H](N)CSSC[C@@H](C(=O)N2CCC[C@H]2C(=O)N[C@@H](CC(C)C)C(=O)NCC(N)=O)NC(=O)[C@H](CC(N)=O)NC(=O)[C@H](CCC(N)=O)NC1=O` [OXYTOCIN], the Activity in the assay filed under Rattus norvegicus [2] was found to be 2.7 U/mg; in the assay listed under Rattus norvegicus [3] it was 546 U/mg; in the assay filed under Gallus gallus, 507 U/mg; in the assay filed under Rattus norvegicus [4], 3.1 U/mg.
